Data as given in ChEMBL document CHEMBL3045981, “Synthesis and insecticidal activities of novel N-sulfenyl-N'-tert-butyl-N,N'-diacylhydrazines. 2. N-substituted phenoxysulfenate derivatives” (2008).
Converted amounts (≈) assume the structure as drawn.

Tests used:
Format in all cases: functional
Mythimna separata [1] = test: Stomach toxicity against Mythimna separata (Oriental armyworm) fourth-instar larvae reared on compound pre-treated corn leaves assessed as insect mortality at 2.5 mg/kg measured 4 days post compound treatment
Mythimna separata [2] = test: Stomach toxicity against Mythimna separata (Oriental armyworm) fourth-instar larvae reared on compound pre-treated corn leaves assessed as insect mortality at 5 mg/kg measured 4 days post compound treatment
Mythimna separata [3] = test: Stomach toxicity against Mythimna separata (Oriental armyworm) fourth-instar larvae reared on compound pre-treated corn leaves assessed as insect mortality at 25 mg/kg measured 4 days post compound treatment
Mythimna separata [4] = test: Stomach toxicity against Mythimna separata (Oriental armyworm) fourth-instar larvae reared on compound pre-treated corn leaves assessed as insect mortality at 10 mg/kg measured 4 days post compound treatment
Mythimna separata [5] = test: Stomach toxicity against Mythimna separata (Oriental armyworm) fourth-instar larvae reared on compound pre-treated corn leaves assessed as insect mortality at 50 mg/kg measured 4 days post compound treatment
Spodoptera litura [6] = test: Contact toxicity against Spodoptera litura fourth-instar larvae exposed to compound on thoracic tergite region assessed as insect mortality measured 48 hr post compound treatment
Method in brief: (§1)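 Topical application: each fourth-instar larva received 1 µL of acetone dilution on the thoracic tergite via automatic microapplicator; five to seven concentrations. Acetone-only control. Usually 40 insects per dose, four replicates. Larvae returned to standard rearing at 25 ± 1 °C. Mortality read 48 h after treatment, Abbott-corrected, and LD50 (median lethal dose) derived.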

Helicoverpa armigera = test: Contact toxicity against Helicoverpa armigerafourth-instar larvae exposed to compound on thoracic tergite region assessed as insect mortality measured 48 hr post compound treatment; method in brief: as §1
Spodoptera litura [7] = test: Stomach toxicity against Spodoptera litura third-instar larvae reared on compound pre-treated cabbage leaves assessed as insect mortality measured 3 days post compound treatment
Method in brief: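 Leaf-dip: cabbage leaf discs (5 cm × 3 cm) dipped 3 s in test solution, air-dried, placed singly in 80 cm³ boxes. Five third-instar larvae per disc. Water- and acetone-treated leaves as controls. Held at 25 ± 1 °C. Mortality scored on a dead/alive basis 3 days after treatment and Abbott-corrected.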

Ostrinia furnacalis = test: Contact toxicity against Ostrinia furnacalis (Asian corn borer) fourth-instar larvae exposed to compound on thoracic tergite region assessed as insect mortality measured 48 hr post compound treatment; method in brief: as §1

`CCc1ccc(C(=O)N(N(SOc2ccc(C)cc2)C(=O)c2cc(C)cc(C)c2)C(C)(C)C)cc1` showed a mortality at 2.5 mg/kg (Mythimna separata [1]) of 30% and a mortality at 5 mg/kg (Mythimna separata [2]) of 100%.
In the case of `CCc1ccc(C(=O)N(N(SOc2ccc(C)c(C)c2)C(=O)c2cc(C)cc(C)c2)C(C)(C)C)cc1`, the mortality at 2.5 mg/kg (Mythimna separata [1]) is reported as 10% and the mortality at 5 mg/kg (Mythimna separata [2]) is reported as 70%.
`CCc1ccc(C(=O)N(N(SOc2ccccc2OC)C(=O)c2cc(C)cc(C)c2)C(C)(C)C)cc1` was tested, and the mortality at 2.5 mg/kg (Mythimna separata [1]) was 80% and the mortality at 5 mg/kg (Mythimna separata [2]) was 90%.
Molecule `CCc1ccc(C(=O)N(N(SOc2cccc(OC)c2)C(=O)c2cc(C)cc(C)c2)C(C)(C)C)cc1` has a mortality at 2.5 mg/kg (Mythimna separata [1]) of 50% and a mortality at 5 mg/kg (Mythimna separata [2]) of 100%.
`CCc1ccc(C(=O)N(N(SOc2ccc(OC)cc2)C(=O)c2cc(C)cc(C)c2)C(C)(C)C)cc1` showed a mortality at 2.5 mg/kg (Mythimna separata [1]) of 80% and a mortality at 5 mg/kg (Mythimna separata [2]) of 100%.
`CCc1ccc(C(=O)N(N(SOc2ccccc2C(=O)OC)C(=O)c2cc(C)cc(C)c2)C(C)(C)C)cc1` gave a mortality at 2.5 mg/kg (Mythimna separata [1]) of 60% and a mortality at 5 mg/kg (Mythimna separata [2]) of 100%.
`CCc1ccc(C(=O)N(N(SOc2cccc(C(=O)OC)c2)C(=O)c2cc(C)cc(C)c2)C(C)(C)C)cc1` gave a mortality at 2.5 mg/kg (Mythimna separata [1]) of 80% and a mortality at 5 mg/kg (Mythimna separata [2]) of 90%.
`CCc1ccc(C(=O)N(N(SOc2ccc(C(=O)OC)cc2)C(=O)c2cc(C)cc(C)c2)C(C)(C)C)cc1` was tested, and the mortality at 2.5 mg/kg (Mythimna separata [1]) was 100% and the mortality at 5 mg/kg (Mythimna separata [2]) was 100%.
Work on `CCc1ccc(C(=O)N(N(SOc2ccc(-c3ccccc3)cc2)C(=O)c2cc(C)cc(C)c2)C(C)(C)C)cc1` yielded a mortality at 2.5 mg/kg (Mythimna separata [1]) of 90% and a mortality at 5 mg/kg (Mythimna separata [2]) of 100%.
`Cc1cc(C)cc(C(=O)N(N(SOc2ccc(Cl)cc2)C(=O)c2ccc3c(c2C)OC(C)C3)C(C)(C)C)c1` (stereo not drawn) was tested, and the mortality at 2.5 mg/kg (Mythimna separata [1]) was 90% and the mortality at 5 mg/kg (Mythimna separata [2]) was 100%.
Work on `COc1cccc(C(=O)N(N(SOc2ccc(Cl)cc2)C(=O)c2cc(C)cc(C)c2)C(C)(C)C)c1C` yielded a mortality at 2.5 mg/kg (Mythimna separata [1]) of 100% and a mortality at 5 mg/kg (Mythimna separata [2]) of 100%.
For `CC(C)(C)N(C(=O)c1ccc(Cl)cc1)N(SOc1ccc(Cl)cc1)C(=O)c1ccccc1`, the mortality at 25 mg/kg (Mythimna separata [3]) was 100%, the mortality at 2.5 mg/kg (Mythimna separata [1]) was 0% and the mortality at 10 mg/kg (Mythimna separata [4]) was 100%. For the same molecule, the mortality at 5 mg/kg (Mythimna separata [2]) was 30%.
In the case of `CC(C)(C)N(C(=O)c1ccccc1)N(SOc1ccccc1)C(=O)c1ccccc1`, the mortality at 25 mg/kg (Mythimna separata [3]) is reported as 100%, the mortality at 10 mg/kg (Mythimna separata [4]) is reported as 0% and the mortality at 50 mg/kg (Mythimna separata [5]) is reported as 100%.
For `CC(C)(C)N(C(=O)c1ccccc1)N(SOc1ccc(Cl)cc1)C(=O)c1ccccc1`, the mortality at 25 mg/kg (Mythimna separata [3]) was 100%, the mortality at 10 mg/kg (Mythimna separata [4]) was 0% and the mortality at 50 mg/kg (Mythimna separata [5]) was 100%.
With `Cc1ccc(OSN(C(=O)c2ccccc2)N(C(=O)c2ccccc2)C(C)(C)C)cc1` the mortality at 25 mg/kg (Mythimna separata [3]) was 80%, the mortality at 10 mg/kg (Mythimna separata [4]) was 10% and the mortality at 50 mg/kg (Mythimna separata [5]) was 100%.
Molecule `CCc1ccc(C(=O)N(N(SOc2ccccc2)C(=O)c2cc(C)cc(C)c2)C(C)(C)C)cc1` has a mortality at 25 mg/kg (Mythimna separata [3]) of 100%, a mortality at 2.5 mg/kg (Mythimna separata [1]) of 70% and a mortality at 10 mg/kg (Mythimna separata [4]) of 100%. The mortality at 50 mg/kg (Mythimna separata [5]) was 100% and the mortality at 5 mg/kg (Mythimna separata [2]) was 90%.
Work on `CCc1ccc(C(=O)N(N(SOc2ccccc2Br)C(=O)c2cc(C)cc(C)c2)C(C)(C)C)cc1` yielded a mortality at 2.5 mg/kg (Mythimna separata [1]) of 30% and a mortality at 5 mg/kg (Mythimna separata [2]) of 100%.
For `CCc1ccc(C(=O)N(N(SOc2ccc(Br)cc2)C(=O)c2cc(C)cc(C)c2)C(C)(C)C)cc1`, the mortality at 2.5 mg/kg (Mythimna separata [1]) was 50% and the mortality at 5 mg/kg (Mythimna separata [2]) was 100%.
Work on `CCc1ccc(C(=O)N(N(SOc2ccccc2Cl)C(=O)c2cc(C)cc(C)c2)C(C)(C)C)cc1` yielded a mortality at 2.5 mg/kg (Mythimna separata [1]) of 80% and a mortality at 5 mg/kg (Mythimna separata [2]) of 95%.
Molecule `CCc1ccc(C(=O)N(N(SOc2cccc(Cl)c2)C(=O)c2cc(C)cc(C)c2)C(C)(C)C)cc1` has a mortality at 2.5 mg/kg (Mythimna separata [1]) of 80% and a mortality at 5 mg/kg (Mythimna separata [2]) of 90%.
`CCc1ccc(C(=O)N(N(SOc2ccc(Cl)cc2Cl)C(=O)c2cc(C)cc(C)c2)C(C)(C)C)cc1` showed a mortality at 2.5 mg/kg (Mythimna separata [1]) of 40% and a mortality at 5 mg/kg (Mythimna separata [2]) of 90%.
`CCc1ccc(C(=O)N(N(SOc2c(Cl)cc(Cl)cc2Cl)C(=O)c2cc(C)cc(C)c2)C(C)(C)C)cc1` was tested, and the mortality at 2.5 mg/kg (Mythimna separata [1]) was 50% and the mortality at 5 mg/kg (Mythimna separata [2]) was 90%.
`CCc1ccc(C(=O)N(N(SOc2ccccc2C)C(=O)c2cc(C)cc(C)c2)C(C)(C)C)cc1` showed a mortality at 2.5 mg/kg (Mythimna separata [1]) of 60% and a mortality at 5 mg/kg (Mythimna separata [2]) of 100%.
Molecule `CCc1ccc(C(=O)N(N(SOc2cccc(C)c2)C(=O)c2cc(C)cc(C)c2)C(C)(C)C)cc1` has a mortality at 2.5 mg/kg (Mythimna separata [1]) of 70% and a mortality at 5 mg/kg (Mythimna separata [2]) of 95%.
`Cc1cc(C)cc(C(=O)N(NC(=O)c2ccc3c(c2C)OC(C)C3)C(C)(C)C)c1` (stereo not drawn) [FUXIAN] gave a mortality at 2.5 mg/kg (Mythimna separata [1]) of 90% and a mortality at 5 mg/kg (Mythimna separata [2]) of 100%.
With `CC(C)(C)N(NC(=O)c1ccc(Cl)cc1)C(=O)c1ccccc1` [HALOFENOZIDE] the mortality at 2.5 mg/kg (Mythimna separata [1]) was 10%, the mortality at 50 mg/kg (Mythimna separata [5]) was 100% and the mortality at 5 mg/kg (Mythimna separata [2]) was 70%.
`COc1cccc(C(=O)NN(C(=O)c2cc(C)cc(C)c2)C(C)(C)C)c1C` [METHOXYFENOZIDE] gave a mortality at 2.5 mg/kg (Mythimna separata [1]) of 100% and a mortality at 5 mg/kg (Mythimna separata [2]) of 100%.
For `CC(C)(C)N(NC(=O)c1ccccc1)C(=O)c1ccccc1` [RH-5849], the mortality at 25 mg/kg (Mythimna separata [3]) was 70%, the mortality at 10 mg/kg (Mythimna separata [4]) was 0% and the mortality at 50 mg/kg (Mythimna separata [5]) was 100%.
With `CCc1ccc(C(=O)NN(C(=O)c2cc(C)cc(C)c2)C(C)(C)C)cc1` [TEBUFENOZIDE] the LD50 (Spodoptera litura [6]) was 527 mg/kg, the LD50 (Helicoverpa armigera) was 1310 mg/kg and the LC50 (Spodoptera litura [7]) was 11.2 mg/L (≈ 31.7 µM). For the same molecule, the LD50 (Ostrinia furnacalis) was 59.4 mg/kg, the mortality at 2.5 mg/kg (Mythimna separata [1]) was 55% and the mortality at 10 mg/kg (Mythimna separata [4]) was 100%. For the same molecule, the mortality at 5 mg/kg (Mythimna separata [2]) was 95%.
